Test results reported in ChEMBL document CHEMBL4152207, “Discovery of potent and selective BRD4 inhibitors capable of blocking TLR3-induced acute airway inflammation” (Eur J Med Chem, 2018).
pIC50: −log10 of the molar value.

How the values were obtained:
[1] = molecular target: Cholecystokinin receptor type A (Homo sapiens) (UniProt P32238); assay: Displacement of [125I]CCK-8s from human recombinant CCK1 receptor at 10 uM after 60 mins by scintillation counting analysis relative to control
[2] = molecular target: Glutamate [NMDA] receptor (Homo sapiens) (UniProt Q05586+Q12879+Q13224+O15399+O60391+Q14957+Q8TCU5); assay: Binding affinity to NMDA receptor (unknown origin) at 10 uM by antgonist radioligand assay relative to control; type: protein-complex assay
[3] = test system: Mus musculus; assay: Renal toxicity in mouse assessed as effect on CRE level at 1 to 50 mg/kg, ip dosed daily for 1 month; type: organism-based; settings: in vivo
[4] = molecular target: Glucocorticoid receptor (Homo sapiens) (UniProt P04150); assay: Displacement of [3H]dexamethasone from human GR at 10 uM after 360 mins by scintillation counting analysis relative to control
[5] = test system: Mus musculus; assay: Hepatotoxicity in mouse assessed as effect on ALKP level at 1 to 50 mg/kg, ip dosed daily for 1 month; type: toxicity, organism-based; settings: in vivo
Summary of the method: (§1)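 Groups of n = 5 mice were dosed daily at 1-50 mg/kg for one month. Liver function markers (albumin, globulin, ALK, ALT) were measured alongside body weight, blood counts and renal markers.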

[6] = molecular target: cGMP-inhibited 3',5'-cyclic phosphodiesterase 3A (Homo sapiens) (UniProt Q14432); assay: Displacement of [3H]cAMP from human recombinant PDE3A at 10 uM after 20 mins by scintillation counting analysis relative to control
[7] = molecular target: D(1A) dopamine receptor (Homo sapiens) (UniProt P21728); assay: Displacement of [3H]-SCH 23390 from human recombinant dopamine D1 receptor at 10 uM after 60 mins by scintillation counting analysis relative to control
[8] = AUC (0 to t) in rat at 10 mg/kg, iv; type: ADME, organism-based; settings: in vivo
[9] = molecular target: Alpha-1A adrenergic receptor (Homo sapiens) (UniProt P35348); assay: Displacement of [3H]prazosin from human recombinant adrenergic alpha1A receptor at 10 uM after 120 mins by scintillation counting analysis relative to control
[10] = molecular target: Histamine H2 receptor (Homo sapiens) (UniProt P25021); assay: Displacement of [125I]APT from human recombinant histamine H2 receptor at 10 uM after 120 mins by scintillation counting analysis relative to control
[11] = molecular target: CREB-binding protein (Homo sapiens, UniProt Q92793); assay: Inhibition of CBP (unknown origin) after 1 hr by TR-FRET assay
Summary of the method: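 Isolated bromodomain in a kit TR-FRET assay. Inhibitor series 0.01 nM to 100 μM, incubated 1 h at room temperature. Excitation 340 nm, emission read at 620 and 670 nm with 100 μs delay and 500 μs window. IC50 from the sigmoidal plot of the 670/620 ratio against concentration. Mean of at least two runs.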

[12] = molecular target: Delta-type opioid receptor (Homo sapiens) (UniProt P41143); assay: Displacement of [3H]DADLE from human recombinant delta opioid receptor after 60 mins by scintillation counting analysis relative to control
[13] = molecular target: Mu-type opioid receptor (Homo sapiens) (UniProt P35372); assay: Displacement of [3H]DAMGO from human recombinant mu opioid receptor at 10 uM after 120 mins by scintillation counting analysis relative to control
[14] = molecular target: Alpha-2A adrenergic receptor (Homo sapiens) (UniProt P08913); assay: Binding affinity to adrenergic alpha2A receptor (unknown origin) at 10 uM by agonist radioligand assay relative to control
[15] = test system: Mus musculus; assay: Hepatotoxicity in mouse assessed as effect on ALT level at 1 to 50 mg/kg, ip dosed daily for 1 month; type: toxicity, organism-based; settings: in vivo; summary of the method: as §1
[16] = molecular target: Muscarinic acetylcholine receptor M1 (Homo sapiens) (UniProt P11229); assay: Displacement of [125I]pirenzepine from human recombinant M1 receptor at 10 uM after 60 mins by scintillation counting analysis relative to control
[17] = molecular target: Kappa-type opioid receptor (Homo sapiens) (UniProt P41145); assay: Displacement of [3H]U69593 from human kappa opioid receptor at 10 uM after 60 mins by scintillation counting analysis relative to control
[18] = molecular target: Adenosine receptor A2a (Homo sapiens) (UniProt P29274); assay: Displacement of [3H]-CGS 21680 from human recombinant adenosine A2A receptor at 10 uM after 120 mins by scintillation counting analysis relative to control
[19] = molecular target: 5-hydroxytryptamine receptor 1A (Homo sapiens) (UniProt P08908); assay: Displacement of [3H]8-OH-DPAT from recombinant human 5-HT1A receptor at 10 uM after 60 mins by scintillation counting analysis relative to control
[20] = molecular target: D(2) dopamine receptor (Homo sapiens) (UniProt P14416); assay: Displacement of [3H]7-OH-DPAT from human recombinant dopamine D2S receptor at 10 uM after 60 mins by scintillation counting analysis relative to control
[21] = test system: Mus musculus; assay: Toxicity in mouse assessed as effect on platelet level at 1 to 50 mg/kg, ip dosed daily for 1 month; type: organism-based; settings: in vivo
[22] = Total clearance in rat at 10 mg/kg, iv; type: ADME, organism-based; settings: in vivo
[23] = molecular target: MAO-A (amine oxidase [flavin-containing] A) (Rattus norvegicus, UniProt P21396); assay: Displacement of [3H]Ro 41-1049 from rat MAO-A at 10 uM after 120 mins by scintillation counting analysis relative to control; settings: probe [3H]Ro 41-1049, read-out: Activity
[24] = test system: Mus musculus; assay: Renal toxicity in mouse at 1 to 50 mg/kg, ip dosed daily for 1 month by histological analysis; type: organism-based; settings: in vivo
[25] = molecular target: B2 bradykinin receptor (Homo sapiens) (UniProt P30411); assay: Displacement of [3H]bradykinin from human recombinant B2 receptor at 10 uM after 60 mins by scintillation counting analysis relative to control
[26] = molecular target: Endothelin-1 receptor (Homo sapiens) (UniProt P25101); assay: Displacement of [125I]endothelin-1 from human recombinant endothelin ETA receptor at 10 uM after 120 mins by scintillation counting analysis relative to control
[27] = test system: Mus musculus; assay: Pulmonary toxicity in mouse at 1 to 50 mg/kg, ip dosed daily for 1 month by histological analysis; type: organism-based; settings: in vivo
[28] = organism: Rattus norvegicus; assay: Displacement of [125I]alpha-dendrotoxin from rat Voltage-gated potassium channel at 10 uM after 60 mins by scintillation counting analysis relative to control
Summary of the method: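 Run within a commercial off-target panel of receptors and enzymes, with compound tested at a single concentration of 10 μM.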

[29] = test system: Mus musculus; assay: Toxicity in mouse assessed as effect on RBC levels at 1 to 50 mg/kg, ip dosed daily for 1 month; type: organism-based; settings: in vivo
[30] = test system: Mus musculus; assay: Toxicity in mouse assessed as effect on body weight at 1 to 50 mg/kg, ip dosed daily for 1 month; type: organism-based; settings: in vivo
[31] = test system: Mus musculus; assay: Renal toxicity in mouse assessed as effect on BUN level at 1 to 50 mg/kg, ip dosed daily for 1 month; type: organism-based; settings: in vivo
[32] = molecular target: Sodium-dependent serotonin transporter (Homo sapiens) (UniProt P31645); assay: Binding affinity to human serotonin transporter at 10 uM by antagonist radioligand assay relative to control; parameters: scale not given: the % may be the effect or the level left
[33] = molecular target: 5-hydroxytryptamine receptor 1B (Homo sapiens) (UniProt P28222); assay: Displacement of [125I]-CYP from human 5-HT1B receptor at 10 uM after 120 mins by scintillation counting analysis relative to control

B2 bradykinin receptor (Homo sapiens), sequence (P30411 whole entry): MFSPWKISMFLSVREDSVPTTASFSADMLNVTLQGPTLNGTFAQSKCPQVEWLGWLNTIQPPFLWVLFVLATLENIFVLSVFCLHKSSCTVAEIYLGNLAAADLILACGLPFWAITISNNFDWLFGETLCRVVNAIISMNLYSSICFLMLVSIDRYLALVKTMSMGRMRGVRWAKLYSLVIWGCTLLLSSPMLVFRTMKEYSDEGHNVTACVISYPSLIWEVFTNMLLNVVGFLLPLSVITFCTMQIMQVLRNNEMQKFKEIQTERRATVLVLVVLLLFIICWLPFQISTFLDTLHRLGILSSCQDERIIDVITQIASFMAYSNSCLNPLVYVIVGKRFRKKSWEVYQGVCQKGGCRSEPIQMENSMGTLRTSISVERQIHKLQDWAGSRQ
MAO-A (amine oxidase [flavin-containing] A), sequence (P21396 whole entry): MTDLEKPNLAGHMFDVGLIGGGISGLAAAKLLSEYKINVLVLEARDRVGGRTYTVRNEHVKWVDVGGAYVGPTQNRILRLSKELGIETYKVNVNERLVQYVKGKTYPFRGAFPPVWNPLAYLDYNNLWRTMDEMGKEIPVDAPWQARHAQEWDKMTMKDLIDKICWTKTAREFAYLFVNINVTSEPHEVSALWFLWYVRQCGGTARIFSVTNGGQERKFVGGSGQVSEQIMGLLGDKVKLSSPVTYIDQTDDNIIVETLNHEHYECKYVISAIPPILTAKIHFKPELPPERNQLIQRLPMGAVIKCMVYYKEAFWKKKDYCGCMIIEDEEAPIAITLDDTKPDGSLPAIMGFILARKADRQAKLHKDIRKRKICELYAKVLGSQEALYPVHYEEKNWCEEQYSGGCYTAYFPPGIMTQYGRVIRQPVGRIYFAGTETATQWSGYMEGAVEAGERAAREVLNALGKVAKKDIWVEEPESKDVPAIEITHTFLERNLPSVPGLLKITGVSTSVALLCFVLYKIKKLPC
Cholecystokinin receptor type A (Homo sapiens), sequence (P32238 whole entry): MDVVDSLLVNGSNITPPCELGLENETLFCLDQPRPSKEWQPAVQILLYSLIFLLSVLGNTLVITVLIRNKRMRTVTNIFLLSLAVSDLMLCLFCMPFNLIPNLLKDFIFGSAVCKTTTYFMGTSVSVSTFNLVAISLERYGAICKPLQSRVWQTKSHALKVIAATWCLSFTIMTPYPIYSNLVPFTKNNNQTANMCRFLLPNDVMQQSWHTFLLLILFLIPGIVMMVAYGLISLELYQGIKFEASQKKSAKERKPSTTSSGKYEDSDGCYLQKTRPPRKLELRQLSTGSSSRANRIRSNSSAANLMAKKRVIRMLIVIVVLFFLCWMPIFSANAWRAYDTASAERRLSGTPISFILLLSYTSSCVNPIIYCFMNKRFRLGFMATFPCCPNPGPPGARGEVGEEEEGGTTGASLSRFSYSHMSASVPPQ
Adenosine receptor A2a (Homo sapiens), sequence (P29274 whole entry): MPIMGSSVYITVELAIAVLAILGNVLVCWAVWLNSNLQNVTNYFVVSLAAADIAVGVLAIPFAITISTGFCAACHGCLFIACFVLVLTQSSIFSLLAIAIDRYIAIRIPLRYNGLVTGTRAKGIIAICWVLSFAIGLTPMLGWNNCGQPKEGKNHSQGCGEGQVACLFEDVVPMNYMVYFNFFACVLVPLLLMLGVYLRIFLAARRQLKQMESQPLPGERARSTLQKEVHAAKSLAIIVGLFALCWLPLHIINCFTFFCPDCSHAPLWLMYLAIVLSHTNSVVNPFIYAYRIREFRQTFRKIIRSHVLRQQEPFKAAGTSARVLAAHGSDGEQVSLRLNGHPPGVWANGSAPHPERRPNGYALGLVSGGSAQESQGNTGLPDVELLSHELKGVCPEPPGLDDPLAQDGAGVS
Alpha-1A adrenergic receptor (Homo sapiens), sequence (P35348 whole entry): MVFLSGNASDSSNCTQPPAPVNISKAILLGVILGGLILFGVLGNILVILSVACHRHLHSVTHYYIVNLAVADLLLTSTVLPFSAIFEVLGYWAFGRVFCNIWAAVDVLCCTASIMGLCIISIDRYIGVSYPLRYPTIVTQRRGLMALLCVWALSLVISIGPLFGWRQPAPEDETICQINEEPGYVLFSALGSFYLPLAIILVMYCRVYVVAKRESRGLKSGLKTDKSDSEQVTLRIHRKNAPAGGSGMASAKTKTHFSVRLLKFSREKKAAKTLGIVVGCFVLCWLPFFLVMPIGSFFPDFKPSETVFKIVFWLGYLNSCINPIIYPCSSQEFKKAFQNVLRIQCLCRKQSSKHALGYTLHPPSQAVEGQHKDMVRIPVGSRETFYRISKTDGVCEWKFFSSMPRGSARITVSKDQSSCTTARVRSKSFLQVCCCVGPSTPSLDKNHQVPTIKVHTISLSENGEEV
D(2) dopamine receptor (Homo sapiens), sequence (P14416 whole entry): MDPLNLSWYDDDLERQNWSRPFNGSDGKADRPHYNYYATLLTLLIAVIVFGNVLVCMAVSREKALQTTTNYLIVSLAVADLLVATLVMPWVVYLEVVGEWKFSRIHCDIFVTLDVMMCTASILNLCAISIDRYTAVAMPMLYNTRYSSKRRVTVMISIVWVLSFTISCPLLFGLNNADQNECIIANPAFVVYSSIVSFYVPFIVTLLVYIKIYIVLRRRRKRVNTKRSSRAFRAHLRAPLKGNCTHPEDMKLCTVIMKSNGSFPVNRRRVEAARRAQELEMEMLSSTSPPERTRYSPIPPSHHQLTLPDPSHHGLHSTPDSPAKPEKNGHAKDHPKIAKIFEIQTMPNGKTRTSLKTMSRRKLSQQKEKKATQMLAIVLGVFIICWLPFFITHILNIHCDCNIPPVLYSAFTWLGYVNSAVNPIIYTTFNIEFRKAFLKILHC
Glucocorticoid receptor (Homo sapiens), sequence (P04150 whole entry): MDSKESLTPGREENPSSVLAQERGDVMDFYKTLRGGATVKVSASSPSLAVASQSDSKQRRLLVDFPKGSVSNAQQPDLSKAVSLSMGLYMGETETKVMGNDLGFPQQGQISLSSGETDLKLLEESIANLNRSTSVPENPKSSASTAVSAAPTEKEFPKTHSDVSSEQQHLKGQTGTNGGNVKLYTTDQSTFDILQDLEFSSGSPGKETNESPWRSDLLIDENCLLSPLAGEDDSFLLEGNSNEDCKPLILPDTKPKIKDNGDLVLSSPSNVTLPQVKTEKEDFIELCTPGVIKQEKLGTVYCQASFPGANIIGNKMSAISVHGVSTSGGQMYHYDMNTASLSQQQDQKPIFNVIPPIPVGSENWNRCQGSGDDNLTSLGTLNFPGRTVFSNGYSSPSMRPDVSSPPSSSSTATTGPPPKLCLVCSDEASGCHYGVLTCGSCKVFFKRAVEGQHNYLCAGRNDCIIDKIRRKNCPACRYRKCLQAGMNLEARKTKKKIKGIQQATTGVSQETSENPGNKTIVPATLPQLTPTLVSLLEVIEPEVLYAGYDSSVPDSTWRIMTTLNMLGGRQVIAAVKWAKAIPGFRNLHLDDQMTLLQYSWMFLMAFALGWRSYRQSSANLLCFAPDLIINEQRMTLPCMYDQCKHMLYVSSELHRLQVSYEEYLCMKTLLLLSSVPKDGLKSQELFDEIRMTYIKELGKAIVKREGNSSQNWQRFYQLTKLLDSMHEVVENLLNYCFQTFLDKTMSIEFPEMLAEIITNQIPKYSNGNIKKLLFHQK
D(1A) dopamine receptor (Homo sapiens), sequence (P21728 whole entry): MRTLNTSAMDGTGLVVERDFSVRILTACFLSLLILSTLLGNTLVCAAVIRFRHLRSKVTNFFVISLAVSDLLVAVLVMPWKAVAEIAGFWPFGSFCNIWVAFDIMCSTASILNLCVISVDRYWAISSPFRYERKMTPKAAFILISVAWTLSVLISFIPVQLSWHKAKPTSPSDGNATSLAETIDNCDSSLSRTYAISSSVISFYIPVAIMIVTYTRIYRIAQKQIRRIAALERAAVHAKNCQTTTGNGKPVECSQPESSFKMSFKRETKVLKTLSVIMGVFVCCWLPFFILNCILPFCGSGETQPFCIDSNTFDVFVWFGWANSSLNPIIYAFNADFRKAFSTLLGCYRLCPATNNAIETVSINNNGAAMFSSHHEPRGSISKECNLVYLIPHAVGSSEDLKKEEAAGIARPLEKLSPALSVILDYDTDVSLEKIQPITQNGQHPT
Sodium-dependent serotonin transporter (Homo sapiens), sequence (P31645 whole entry, looked up): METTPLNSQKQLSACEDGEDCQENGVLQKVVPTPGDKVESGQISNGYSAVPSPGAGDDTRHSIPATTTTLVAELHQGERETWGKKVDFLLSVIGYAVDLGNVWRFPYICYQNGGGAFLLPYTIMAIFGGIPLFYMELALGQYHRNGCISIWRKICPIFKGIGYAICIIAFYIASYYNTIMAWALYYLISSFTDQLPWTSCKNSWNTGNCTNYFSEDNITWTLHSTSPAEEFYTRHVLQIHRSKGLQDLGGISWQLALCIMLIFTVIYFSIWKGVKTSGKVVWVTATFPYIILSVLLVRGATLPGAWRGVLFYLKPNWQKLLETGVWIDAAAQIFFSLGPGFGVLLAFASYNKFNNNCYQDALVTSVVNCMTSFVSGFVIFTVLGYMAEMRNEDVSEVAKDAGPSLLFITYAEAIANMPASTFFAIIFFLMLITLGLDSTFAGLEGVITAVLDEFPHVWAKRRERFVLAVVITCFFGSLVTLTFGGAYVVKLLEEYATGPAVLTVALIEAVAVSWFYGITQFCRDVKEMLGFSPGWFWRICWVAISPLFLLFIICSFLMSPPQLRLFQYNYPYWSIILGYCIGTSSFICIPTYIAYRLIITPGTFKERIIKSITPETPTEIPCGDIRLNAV
Alpha-2A adrenergic receptor (Homo sapiens), sequence (P08913 whole entry): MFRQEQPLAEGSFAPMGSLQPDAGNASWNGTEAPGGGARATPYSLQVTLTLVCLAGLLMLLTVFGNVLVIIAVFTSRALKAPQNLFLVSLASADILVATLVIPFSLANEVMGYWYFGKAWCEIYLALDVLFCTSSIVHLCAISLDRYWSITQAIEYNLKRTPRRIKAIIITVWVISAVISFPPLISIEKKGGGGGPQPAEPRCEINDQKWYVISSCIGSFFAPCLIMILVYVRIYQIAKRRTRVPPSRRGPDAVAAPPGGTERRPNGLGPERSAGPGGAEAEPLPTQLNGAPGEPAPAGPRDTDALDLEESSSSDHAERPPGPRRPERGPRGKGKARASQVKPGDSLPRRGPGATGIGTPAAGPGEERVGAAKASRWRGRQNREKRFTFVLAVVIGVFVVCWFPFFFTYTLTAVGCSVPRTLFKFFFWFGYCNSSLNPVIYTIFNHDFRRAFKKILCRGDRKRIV

Compound: Cc1cc(/N=N/c2ccc(S(=O)(=O)NC3CCCC3)cc2)c(N)cc1O
- Activity [1]: 17.4%
- Activity [2]: 17%
- Activity [3]: Non-Toxic
- Activity [4]: 15%
- Activity [5]: Non-Toxic
- Activity [6]: 46%
- Activity [7]: 21.9%
- AUC(0-t) [8]: 11400 ng·h/mL
- Activity [9]: 17.2%
- Activity [10]: -10.1%
- pIC50 [11]: < 5.00
- Activity [12]: -2.7%
- Activity [13]: 17.4%
- Activity [14]: 3%
- Activity [15]: Non-Toxic
- Activity [16]: -1.5%
- Activity [17]: 8.9%
- Activity [18]: 38.1%
- Activity [19]: -0.1%
- Activity [20]: 36.9%
- Activity [21]: Non-Toxic
- clearance [22]: 14.7 mL/min/kg
- inhibition at 2 h, 10 µM [23]: 49.8%
- Activity [24]: Non-Toxic
- Activity [25]: -2.4%
- Activity [26]: -4.3%
- Activity [27]: Non-Toxic
- Activity [28]: 8.5%
- Activity [29]: Non-Toxic
- Activity [30]: Non-Toxic
- Activity [31]: Non-Toxic
- Activity [32]: 15%
- Activity [33]: -9.6%
